Assay results: article PMC5935105 (Analytical biochemistry, 2018)

Tests used:
[1] = system: phospho ERK1/2 T202/Y204 levels in HeLa cells; assay: phospho ERK1/2 T202/Y204 levels in HeLa cells; type: cell-based; conditions: 30 minutes; for phospho ERK levels at higher concentrations: higher concentrations (up to 200 μM); for phospho ERK levels at lower concentrations: lower concentrations of compound
[2] = system: RAS-GTP levels in HeLa cells; assay: RAS-GTP levels in HeLa cells; type: cell-based; conditions: 30 minutes, up to 200 μM compound
[3] = molecular target: SOS-catalyzed nucleotide exchange on RAS (SOScat, K-RAS G12D) (Homo sapiens, UniProt Q07889); assay: SOS-catalyzed nucleotide exchange assay using BODIPY-GDP-loaded RAS; type: biochemical; conditions: average of the two values of Table 1; 100 μM compound; normalized to API
Summary of the method: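 SOScat (residues 564–1049) with BODIPY-GDP-loaded RAS in 25 mM Tris pH 7.5, 50 mM NaCl, 1 mM MgCl2. Compound added at 10 s and unlabeled GTP at 120 s; fluorescence loss followed for 30 min. Rates come from single-exponential decay fits, normalized between SOS-catalyzed exchange without compound (0) and the maximal rate from the control compound on each plate (100).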

N[C@@H](Cc1c[nH]c2ccccc12)C(=O)NC1CCN(Cc2c[nH]c3ccc(Cl)cc23)CC1 [API, (S)-2-amino-N-(1-((5-chloro-1H-indol-3-yl)methyl)piperidin-4-yl)-3-(1H-indol-3-yl)propanamide, reference compound]
phospho ERK levels at higher concentrations [1]: inhibition of phospho ERK levels was observed
phospho ERK levels at lower concentrations [1]: induction of phospho ERK levels
RAS-GTP levels relative to DMSO control [2]: increase in RAS-GTP levels was observed
Average Relative Rate of Nucleotide Exchange at 100 μM [3]: 100%

CCCN1CCC(NCCC(c2ccccc2)c2ccccc2)CC1 [Compound 4, N-(3,3-diphenylpropyl)-1-propylpiperidin-4-amine]
RAS-GTP levels relative to DMSO control [2]: did not cause an increase in RAS-GTP levels
Average Relative Rate of Nucleotide Exchange at 100 μM [3]: 50.9%

c1ccc(C(CCNC2CCNCC2)c2ccccc2)cc1 [Compound 4a, N-(3,3-diphenylpropyl)piperidin-4-amine]
phospho ERK levels at higher concentrations [1]: inhibition of phospho ERK levels was observed
phospho ERK levels at lower concentrations [1]: induction of phospho ERK levels
RAS-GTP levels relative to DMSO control [2]: increase in RAS-GTP levels was observed
Average Relative Rate of Nucleotide Exchange at 100 μM [3]: 69.1%
